Experimental data as given in the RNAGym collection of RNA variant scans (doi:10.1126/science.aae0568).
Variants at the floor of the assay were thinned out.

B1: tRNA (parent)
chain: GUUCCGUUGGCGUAAUGGUAACGCGUCUCCCUCCUAAGGAGAAGACUGCGGGUUCGAGUCCCGUACGGAACG

Variants of: B1
Experiment: yeast fitness relative to wild type (ratio to wild type); higher = fitter; tRNA-Arg(CCU), competitive growth, 37 C, YPD
Procedure, shortened: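 The tRNA-Arg(CCU) gene variants were made by chemical synthesis with a 3% per-site mutation rate at 69 sites and inserted at the native genomic locus of Saccharomyces cerevisiae. After pooling, the strains were competed in YPD at 37°C for 24 hours in six parallel replicates. Gene amplicons from the start population and each end population were read by 100-nucleotide paired-end sequencing, and Darwinian fitness relative to wild type was taken from genotype frequency changes. Genotypes needed ≥ 100 starting reads, and estimates < 0.5 were set to 0.5.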

Row | Variant | yeast fitness
1 | C34A C66A | 0.509
2 | C33U G38A | 0.866
3 | C34A A42C | 0.818
4 | C34A A42U | 0.618
5 | C33U A42C A65G | 0.58
6 | C33U C34A A43C | ≤ 0.5
7 | C33G A42U A43U A65C G68C | 0.553
8 | C33A G58C U64G | 0.564
9 | C33G A40G G51C C61U A65U | 0.667
10 | C33U A40C C60G | ≤ 0.5
11 | C33U G50C A70U | ≤ 0.5
12 | C34A A42G C46U | ≤ 0.5
13 | C33U A45C U64G | ≤ 0.5
14 | C33G U47A C61A C66U | ≤ 0.5
15 | C34A G50A C61G | ≤ 0.5
16 | C33G C34U G68A | 0.582
17 | C34A A37U A69C | ≤ 0.5
18 | C33U A43G C62G | ≤ 0.5
19 | C34A G44C A70U | 0.54
20 | C33G C34G A43G C46G | ≤ 0.5
21 | C33G G51C C66G G67C | ≤ 0.5

Row | Variant | yeast fitness
22 | C34A G38C A43U | 0.588
23 | C33A U53A | ≤ 0.5
24 | C33U A36G G39A G44A C55G U59C | ≤ 0.5
25 | C34A C49U G58C | ≤ 0.5
26 | C33U A37U C60G A69C | ≤ 0.5
27 | C33U A43U G44A C49G G50C C61U C66U | ≤ 0.5
28 | C33G A40G G52C | ≤ 0.5
29 | C33G C34U C55U A65U G68C | ≤ 0.5
30 | C33U A42C C46A | ≤ 0.5
31 | C33G G39C C55U | 0.515
32 | C33U A57U | 0.546
33 | C33U A57C | ≤ 0.5
34 | C33G C61U G67A | 0.649
35 | C33U A36G C55U A69C | ≤ 0.5
36 | C33U G56A | 0.682
37 | C33G A57U C62U | ≤ 0.5
38 | C33G G50A | 0.614
39 | C33U U59A | 0.67
40 | C33G A36G G51C U64A C66U A69C | ≤ 0.5
41 | C33G A45U C46U | ≤ 0.5
42 | C33U A70G | 0.6

Row | Variant | yeast fitness
43 | C33G G41C G56C G58A G63C A65U | 0.587
44 | C34A C46G C60A | ≤ 0.5
45 | C33U A45C | 0.703
46 | C33U C49A G68C | ≤ 0.5
47 | C33G A43C | 0.666
48 | C34A A42U G58A C62U G63A | ≤ 0.5
49 | C33G A36C A57U | ≤ 0.5
50 | C34A A42U G68C | ≤ 0.5
51 | C33U A37U G51C A65U | 0.584
52 | C33G A69U | 0.764
53 | C33G A69C | 0.742
54 | C34A C61G | ≤ 0.5
55 | C34A C49A G63U G67A | ≤ 0.5
56 | C34A C46U C61G | ≤ 0.5
57 | C33G A42U C60G | ≤ 0.5
58 | C34A C49A G51C | 0.591
59 | C33U C49A | 0.638
60 | C33U C49U | 0.849
61 | C33G A40U G51C | ≤ 0.5
62 | C33G G41C | 0.58
63 | C34A G51A G67A | ≤ 0.5

Row | Variant | yeast fitness
64 | C33G A45G A70U | ≤ 0.5
65 | C34A A37U | 0.741
66 | C33U G63A | 0.614
67 | C33U G63C | 0.545
68 | C33U C49G A65C | 0.504
69 | C34A A37C G63C | ≤ 0.5
70 | C34A G52A | 0.741
71 | C34A G52C | 0.721
72 | C34A A40C A42U A65U G67A | ≤ 0.5
73 | C33U A43C C46G | ≤ 0.5
74 | C33U G41C A45C | 0.621
75 | C33U A43C G48A G63C | ≤ 0.5
76 | C34A C46U U47A | ≤ 0.5
77 | C33G A37G A40C C49G G67C | ≤ 0.5
78 | C33G A40G U59A | ≤ 0.5
79 | C33G U47G A57G A69U | 0.509
80 | C33G G63U U64G | 0.665
81 | C33G G63U U64A | 0.553
82 | C33U G48A U64G | 0.618
83 | C33U A42C C55G G68C | ≤ 0.5
